Screens: PubChem, several laboratories
This is a sample that favours compounds with a hit; in the whole collection about 1.3% have one here.
SKN-1 block = inhibitors of C. elegans SKN-1; C. elegans VP596 Pgst-4::GFP/RFP ratio, acrylamide-induced, 24 h; AID 624304; inhibition, % at 21.8 µM; 360,000 tested, 0.49% active;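 active = interference check ratio from 0.5 to 1.5 plus GFP to RFP signal ratio inhibition reaching or exceeding a fixed threshold, cut at about 30% in these data, passing the limit was not always enough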
FAS-TE inh = blocks the thioesterase domain of human fatty acid synthase; recombinant FAS-TE, OMFH fluorogenic substrate, fluorescence endpoint; 360,000 tested, 0.67% active; P49327; inhibition, % at 15 µM;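 active = compounds whose normalised, plate-corrected inhibition of enzyme fluorescence in the single-dose primary screen is 50% or more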;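 note: 0% = DMSO with enzyme and 100% = substrate without enzyme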
MT1-MMP act inh = inhibitors of human MT1-MMP activation; P50281; HT1080 RFP-PRO-GFP cells, GFP/RFP ratio fluorescence, overnight; percent of plate control window, DMSO zero; GFP/RFP ratio change, % at 20 µM; 360,000 tested, 0.061% active; AID 651647;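 active = GFP/RFP ratio change of at least 30% with cell ATP level not reduced by more than half and red fluorescence within 50% of control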
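Test system: HT1080 RFP-PRO-GFP cells; Benchmarks: DMSO and RFP-L50D-GFP cell wells; Timing: cells overnight before dosing, compound overnight, 37 °C, 5% CO2; Compound: one 20 µM compound dose with 1% DMSO; Read-out: GFP/RFP fluorescence ratio.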
DAGLB inhibitor = blocks human DAGLB lipase activity; Q8NCG7; HEK293T DAGLB membrane lysate, EnzChek fluorogenic substrate; inhibition, % at 5.17 µM; 340,000 tested, 0.059% active; AID 504411; in the data active = inhibition above about 34%;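 note: 0% = enzyme with vehicle and 100% = wells lacking enzyme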
Target sequence (Q8NCG7 whole entry, looked up): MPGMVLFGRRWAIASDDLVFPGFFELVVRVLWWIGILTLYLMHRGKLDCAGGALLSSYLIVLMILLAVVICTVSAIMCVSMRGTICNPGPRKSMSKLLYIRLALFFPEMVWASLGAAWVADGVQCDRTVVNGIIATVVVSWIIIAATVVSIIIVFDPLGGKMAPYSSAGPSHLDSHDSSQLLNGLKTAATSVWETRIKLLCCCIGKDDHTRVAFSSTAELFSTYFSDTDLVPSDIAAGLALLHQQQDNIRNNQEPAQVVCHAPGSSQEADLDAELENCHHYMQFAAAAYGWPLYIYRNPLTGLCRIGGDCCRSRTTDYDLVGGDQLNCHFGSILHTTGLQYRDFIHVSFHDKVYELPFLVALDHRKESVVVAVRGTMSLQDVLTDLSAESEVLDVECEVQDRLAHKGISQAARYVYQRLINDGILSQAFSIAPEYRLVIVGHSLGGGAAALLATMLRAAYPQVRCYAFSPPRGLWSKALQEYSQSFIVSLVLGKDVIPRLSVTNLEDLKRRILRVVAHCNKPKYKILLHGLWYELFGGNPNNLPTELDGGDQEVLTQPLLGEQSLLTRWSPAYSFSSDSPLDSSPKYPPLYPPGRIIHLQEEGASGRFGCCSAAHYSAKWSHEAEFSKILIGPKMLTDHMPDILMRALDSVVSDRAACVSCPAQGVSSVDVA
hiPSC survival = enhancers of human iPSC single-cell survival; AID 602274; survival enhancement, % at 20 µM; hiPSC single-cell survival, ATPlite luminescence; 100% = ROCK inhibitor wells, 0% = DMSO; 360,000 tested, 0.044% active; in the data active = survival enhancement above about 18%;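 note: cells exposed to compounds for 16 hours before the ATP read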
* = called active by the depositor; nt = no result shown.

SMILES	SKN-1 block	FAS-TE inh	MT1-MMP act inh	DAGLB inhibitor	hiPSC survival
Nc1ncnc2c1ncn2[C@@H]1O[C@H](C(=O)NCC2CCN(Cc3ccccc3)CC2)[C@@H](O)[C@H]1O	-2	-10	3	nt	2
COc1cccc(-c2cnc(C(O)c3ccc(-c4ccccc4)cc3)[nH]2)c1 (centres undefined)	26	8	-1	nt	2
Cc1ccccc1-c1nc(CS(=O)CC(=O)NCc2ccc3c(c2)OCO3)c(C)o1 (centres undefined)	36*	-1	-6	2	0
CC(C)(C)OC[C@H](NC(=O)c1[nH]cnc1C(=O)Nc1ccccc1F)C(=O)OC(C)(C)C	5	21	-12	-6	4
C[C@H]1CN([C@@H](C)CO)C(=O)CCCn2cc(nn2)CO[C@@H]1CN(C)C(=O)Nc1ccccc1C(F)(F)F	4	-7	-2	1	-1
O=C1N=c2ccccc2=C1c1sc(=S)n(NC(=O)c2ccccc2)c1O	9	-3	-1	3	1
c1cncc(-c2nnc(-c3ccco3)o2)c1	7	-9	3	0	4
O=c1oc2cc(OCc3c(F)cccc3Cl)ccc2cc1-c1ccccn1	-8	22	-1	2	10
CCCCOCCCNC(=O)C[C@@H]1C[C@@]2(C(=O)OCC)CCCC=C2N(CCc2ccc(OC)c(OC)c2)C1=O	2	nt	1	nt	nt
O=C(Nc1nc(-c2ccccc2)cs1)c1cccs1	63*	15	-43	-8	-1
CCS(=O)(=O)c1ncc(Cl)c(C(=O)Nc2ccc(S(=O)(=O)N(C)c3ccccc3)cc2)n1	-7	47	-8	2	21*
CCOC(=O)C1=C(COC(=O)c2ccc(Cl)cc2[N+](=O)[O-])NC(=O)NC1C (centres undefined)	34*	-1	-3	-2	0
CNc1cncc(-c2cnn(CC(C)C)c2)n1	8	-7	3	nt	3
COc1ccc(CN(C)CCCn2cnc3c(OCc4ccccc4)ncnc32)cc1	0	-18	1	0	2
COc1ccc(-c2nn(-c3ccccc3)cc2/C=N/NS(=O)(=O)c2ccccc2)cc1	2	26	2	-5	2
Nc1nnn(-c2ccccc2)c1-c1ccccc1	-2	-5	6	0	1
COc1cccc(C(=O)N2CCC2(C)C(=O)O)c1 (centres undefined)	6	-6	4	nt	-1
COc1ccc(C2/C(=C(\O)c3ccc4c(c3)CC(C)O4)C(=O)C(=O)N2Cc2cccnc2)c(OC)c1 (centres undefined)	-6	-2	0	2	0
CC1=C(C(=O)N2CCCCCC2)CC(CC(=O)NC2CCCC2)C(=O)N1CCC1=CCCCC1 (centres undefined)	-2	4	8	nt	-1
C/C(=N\Nc1ccc(Cl)c(C(=O)O)c1)c1ccc(Br)s1	44*	32	2	6	1
CCCNC(=O)C1(C)CCN(C(=O)c2c(Cl)cccc2Cl)C1 (centres undefined)	5	-3	5	nt	0
O=C(NCc1ccccn1)C1CCN(C2CCN(Cc3cccc(F)c3)CC2)CC1	8	-7	3	1	0
COc1ccc(C2N=C(c3ccccc3)NO2)cc1OC (centres undefined)	-5	-2	7	-5	0
Fc1ccc(-c2csc(N3CCSCC3)n2)cc1	41*	18	1	-12	-1
O=C(/C=C/Sc1ccccc1)c1ccccc1	81*	13	-17	-16	-5
SMILES	SKN-1 block	FAS-TE inh	MT1-MMP act inh	DAGLB inhibitor	hiPSC survival
O=C(Nc1ccc(Cl)cc1)NC1CCCCNC1=O (centres undefined)	36*	-4	1	nt	-1
Cc1ccc(C)c(Nc2nn3c(=O)c4ccc(C(=O)NCc5cccnc5)cc4nc3s2)c1	11	-6	2	0	0
Oc1c(N=Nc2nn[nH]n2)ccc2ccccc12	54*	16	10	nt	-1
CC(C)CC(=O)Nc1ccc(Nc2ccccc2)cc1	35*	-1	3	4	4
CC[C@@]12C(=O)N(c3cccc(Br)c3)C(=O)N1[C@H](c1ccc(Br)cc1)[C@@H]1C(=O)N(C(C)(C)C)C(=O)[C@@H]12	9	58*	-1	-3	-3
COc1ccccc1C1CC(c2ccc(NS(C)(=O)=O)cc2)=NN1S(=O)(=O)c1ccccc1 (centres undefined)	12	12	-4	-2	0
CCOc1ccc(-c2nnc(-c3ccccc3)o2)cc1	38*	8	-1	-22	-3
